Bioassay records (PubChem)
tim23-1 inh = growth inhibitors of tim23-1 mutant yeast, primary screen, luminescence, uHTS | S. cerevisiae tim23-1 growth, BacTiter-Glo luminescence, 24 h | inhibition, % at 20 µM | hit rate 1.3% among 330,000 | AID 463212, 2010;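 active means growth inhibition of the mutant yeast at or above 50%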;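 further: temperature-sensitive mutant grown at 25 °C; plate controls were DMSO-treated mutant yeast for no effect and medium wells lacking yeast for full effect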
tim10-1 inh = growth inhibitors of tim10-1 mutant yeast, primary screen, luminescence, uHTS | S. cerevisiae tim10-1 ts strain growth, BacTiter-Glo, 24 h | AID 463190, 2010 | hit rate 2.2% among 330,000 | inhibition, % at 20 µM;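 active means inhibition of at least 40%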;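 further: mutant grown at 25 °C; 0% = DMSO wells with yeast and 100% = wells holding no yeast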
CHOP UPR activ = activators of apoptotic CHOP UPR arm, primary screen, cell-based, CHO-CHOP luciferase reporter, luminescence, uHTS; UPR activation; percent of tunicamycin response over DMSO baseline; AID 449763, 2010; activation, % at 10 µM; hit rate 0.34% among 330,000;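 active means at 10 µM dose, activation of 40% or more, normalized to positive control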;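 further: 100% = tunicamycin at 10 µg/mL and 0% = DMSO alone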
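measured by = luciferase luminescence | assay system = CHO-CHOP cells, stable luciferase reporter of PERK-eIF2a-CHOP signalling | amount = 500 reporter cells seeded per well | timing = 6 h compound exposure at 37 °C after overnight seeding | controls = positive tunicamycin 10 µg/mL, negative DMSO alone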
XBP1 UPR activ = activators of adaptive XBP1 UPR arm, primary screen, cell-based, CHO-XBP1 luciferase reporter, luminescence, uHTS; IRE1-XBP1 UPR activation; percent of tunicamycin response, DMSO as zero; activation, % at 20 µM; hit rate 0.33% among 330,000;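 active means versus positive control, 20 µM dose yields 30% or more activation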;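 further: 100% = tunicamycin at 10 µg/mL and 0% = DMSO only wells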
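Material: CHO-XBP1 cells stably carrying IRE1-XBP1-driven luciferase reporter | Medium: F12 with 10% serum | Compound dosing: 20 µM single concentration, DMSO 1% | Incubation: Overnight seeding at 37 °C, 6 h compound treatment at 37 °C | Detection: Steady-Glo luminescence read | Read-out basis: % activation of reporter signal versus tunicamycin and DMSO controls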
TIM10 inh = growth inhibitors of isogenic TIM10 control yeast, primary screen, counter-screen for tim10-1 yeast inhibitor project, luminescence, uHTS | inhibition, % at 10 µM | S. cerevisiae TIM10 strain growth, BacTiter-Glo luminescence, 24 h | AID 463195, 2010 | hit rate 1.4% among 330,000;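 active means inhibition of 40% or more at the single tested concentration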;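 further: wild-type TIM10 isogenic control strain grown at permissive 25 °C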
XBP1 UPR conf = IRE1-XBP1 UPR arm activators, confirmation, cell-based, CHO-XBP1 luciferase reporter, luminescence, single concentration; hit rate 63% among 1,000; shares compounds with XBP1 UPR activ; activation, % at 20 µM; AID 485299, 2010;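 active means reporter signal at least 30% of the positive control's activation in two or more of four replicate wells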;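 further: plate controls were DMSO negative control for no effect and tunicamycin 10 µg/mL positive control for full effect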
tim10-1 conf = growth inhibitors of tim10-1 mutant yeast, confirmation, single concentration, luminescence, S. cerevisiae; inhibition, % at 20 µM; S. cerevisiae tim10-1 ts strain growth, BacTiter-Glo, 24 h; shares compounds with tim10-1 inh; hit rate 56% among 7,400; AID 463213, 2010;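 active means inhibition of yeast growth at or above a set limit in either of two repeat tests at 20 µM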;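 further: tim10-1 mutant grown at permissive 25 °C to find synthetic lethal compounds; 0% = DMSO yeast wells and 100% = medium wells without yeast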
tim23-1 confirm = tim23-1 mutant yeast growth inhibitors, confirmation, luminescence, single concentration; shares compounds with tim23-1 inh; S. cerevisiae tim23-1 growth, BacTiter-Glo luminescence, 24 h; inhibition, % at 20 µM; hit rate 83% among 4,400; AID 463218, 2010;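 active means inhibition above about 39% in either of two replicate wells at 20 µM, limit read from the data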;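 further: temperature-sensitive tim23-1 mutant grown at 25 °C; 0% = DMSO wells with yeast and 100% = medium wells without yeast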
An asterisk follows results filed as active. This is a sample that favours compounds with a hit; in the whole collection about 3.9% have one here.

CC(C)CN1CCN(Cc2c(F)cccc2Cl)CC1CCO (configuration not stated) was read as tim23-1 inh 0, tim10-1 inh 5, CHOP UPR activ 0, XBP1 UPR activ -3 and TIM10 inh -18.
C=C(C)[C@@]12OC3(c4ccccc4)O[C@@H]1C1[C@@H]4O[C@]4(CO)[C@@H](O)[C@]4(O)C(=O)C(C)=C[C@H]4[C@@]1(O3)[C@H](C)[C@H]2OC(=O)/C=C/C=C/c1ccccc1 (some centres not stated) was read as tim23-1 inh 10, tim10-1 inh 19, CHOP UPR activ 36, XBP1 UPR activ 47*, TIM10 inh 18 and XBP1 UPR conf 61*.
Screening C#CC[N+]1(C)[C@@H]2CC(OC(=O)C(CO)c3ccccc3)C[C@H]1C(O)C2 (some centres not stated) returned tim23-1 inh -1, tim10-1 inh 8, CHOP UPR activ 7, XBP1 UPR activ -2 and TIM10 inh -5.
For CC(C)N1CC=C(c2c[nH]c3ccccc23)CC1 the results were tim23-1 inh 2, tim10-1 inh 10, CHOP UPR activ -4, XBP1 UPR activ 48*, TIM10 inh 0 and XBP1 UPR conf 0.
For COCCCn1c(N)c(C(=O)Nc2ccccc2)c2nc3ccccc3nc21 the results were tim23-1 inh 40, tim10-1 inh 48*, CHOP UPR activ 1, XBP1 UPR activ 5, TIM10 inh 17 and tim10-1 conf 27.
Screening COC(=O)C1=C(c2ccc(OC)c(OC)c2)C[C@@H]2CC[C@H]1N2C(=O)N1CCCC1 returned tim23-1 inh 8, tim10-1 inh 4, CHOP UPR activ -4, XBP1 UPR activ -1 and TIM10 inh 8.
Cc1ccc(Cn2cc(C=O)c(-c3ccc(F)cc3)n2)cc1 was read as tim23-1 inh 49, tim10-1 inh 29, CHOP UPR activ 2, XBP1 UPR activ 0 and TIM10 inh 20.
For C[C@H]1[C@H](OC(=O)CCC(=O)NCc2ccc(C(=O)O)cc2)O[C@@H]2O[C@@]3(C)CC[C@H]4[C@H](C)CC[C@@H]1C24OO3 the results were tim23-1 inh 21, tim10-1 inh 43*, CHOP UPR activ 12, XBP1 UPR activ 5, TIM10 inh 10 and tim10-1 conf 20.
`O=C(Cc1ccccc1)OCC(=O)N1CCN(S(=O)(=O)c2ccc(Cl)cc2)CC1` gave tim23-1 inh 4, tim10-1 inh 14, CHOP UPR activ 0, XBP1 UPR activ 1 and TIM10 inh -15.
For O=c1[nH]c(=S)n(CCC2=CCCCC2)c(O)c1/C=N/N1CCOCC1 the results were tim23-1 inh 52*, tim10-1 inh 37, CHOP UPR activ 1, XBP1 UPR activ -2, TIM10 inh 36 and tim23-1 confirm 37*.
CCC(C)NC(=O)c1c(N)n(CCCOC)c2nc3ccccc3nc12 (configuration not stated) was read as tim23-1 inh 53*, tim10-1 inh 39, CHOP UPR activ -1, XBP1 UPR activ 3, TIM10 inh 25 and tim23-1 confirm 48*.
Screening O=c1[nH]c(=O)n(-c2cccc(Cl)c2)c(O)c1/C=N/c1ccccn1 returned tim23-1 inh 6, tim10-1 inh -4, CHOP UPR activ -2, XBP1 UPR activ -4 and TIM10 inh -8.
Screening Cc1ccc(-c2nn(Cc3ccccc3)cc2C(=O)O)cc1 returned tim23-1 inh 2, tim10-1 inh -9, CHOP UPR activ -1, XBP1 UPR activ -4 and TIM10 inh -17.
O=C1CN=C(c2ccccc2)c2cc(Br)ccc2N1Cc1cc(=O)n2ccccc2n1 was read as tim23-1 inh 19, tim10-1 inh 41*, CHOP UPR activ 0, XBP1 UPR activ 0, TIM10 inh 25 and tim10-1 conf 5.
For FC(F)(F)Oc1ccc(NC2=NCCCS2)cc1 the results were tim23-1 inh 0, tim10-1 inh -12, CHOP UPR activ 4, XBP1 UPR activ 4 and TIM10 inh 9.
C/C=C/CC#N was read as tim23-1 inh -10, tim10-1 inh -13, CHOP UPR activ 1, XBP1 UPR activ -1 and TIM10 inh 5.
For CCN(CC)c1ccc(N=Cc2c(O)n(-c3ccc(Cl)cc3)c(=O)[nH]c2=O)cc1 the results were tim23-1 inh -15, tim10-1 inh -5, CHOP UPR activ 31, XBP1 UPR activ 167*, TIM10 inh -15 and XBP1 UPR conf 48*.
For Cc1ccc(-c2nn(Cc3ccccc3)cc2C=O)cc1 the results were tim23-1 inh 57*, tim10-1 inh 18, CHOP UPR activ 5, XBP1 UPR activ 0, TIM10 inh 27 and tim23-1 confirm 55*.
Screening COc1ccc(N2C(=O)NC(=O)/C(=C\c3ccccc3[N+](=O)[O-])C2=O)cc1 returned tim23-1 inh 4, tim10-1 inh -9, CHOP UPR activ 0, XBP1 UPR activ 0 and TIM10 inh -5.
Screening CCCCCc1nc2c(c(=O)c3ccccc3n2C)c(=O)n1C1CCCCCC1 returned tim23-1 inh 70*, tim10-1 inh -40, CHOP UPR activ 12, XBP1 UPR activ 61*, TIM10 inh 0, XBP1 UPR conf 46* and tim23-1 confirm -34.
O=c1c2ccccc2[nH]c(=S)n1-c1ccc(Br)cc1 was read as tim23-1 inh 14, tim10-1 inh 4, CHOP UPR activ -1, XBP1 UPR activ -2 and TIM10 inh -6.
`COc1ccc(N2C(=O)CC(N3CC=C(c4ccccc4)CC3)C2=O)cc1` (configuration not stated) gave tim23-1 inh 28, tim10-1 inh 43*, CHOP UPR activ -1, XBP1 UPR activ 1, TIM10 inh 27 and tim10-1 conf 22.
Screening O=C1NC(=O)N(Cc2ccccc2)C(=O)/C1=C\c1ccco1 returned tim23-1 inh 16, tim10-1 inh 7, CHOP UPR activ 2, XBP1 UPR activ 71*, TIM10 inh 9 and XBP1 UPR conf 29*.
